In brackets after ≈: the same amount, converted by molar mass.
Key:
HeLa = assay: Cytotoxicity against human HeLa cells assessed as growth inhibition after 72 hrs by MTT assay; type: functional, cell-based
In short: (§1)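 Cells grown in DMEM with 10% FBS, seeded at 10,000 per well, and treated after 24 h with a concentration series ending at […]; pristimerin as positive control. After 72 h, MTT (5 mg/ml) added for 3 h. Formazan dissolved in DMSO, read at 570 nm. IC50 is the concentration giving 50% growth inhibition; mean ± S.D. of three tests in triplicate.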

[1] = Antioxidant activity in rat erythrocytes assessed as inhibition of phenyl hydrazine-induced haemolysis after 1 hr; type: functional, cell-based; settings: erythrocyte
In short: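 20% PCV erythrocyte suspension made from rat blood. Samples at various concentrations combined with 0.5 mM phenyl hydrazine and erythrocyte suspension in phosphate buffered saline (3 ml total). Incubated 37 °C for 1 h, centrifuged 1000 g for 10 min, supernatant absorbance at 540 nm. α-Tocopherol as positive control.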

[2] = Antioxidant activity assessed as nitric oxide scavenging activity after 2.5 hrs by Griess assay; type: functional
In short: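 Sodium nitroprusside, 10 mM in phosphate saline buffer pH 7.4, added to samples at various concentrations and held 2.5 h at room temperature. Nitrite detected with Griess reagent at 546 nm against a blank. Inhibition (%) = (1 − A1/A0)×100, with A0 the control. Ascorbic acid as standard. Means of triplicates from three independent experiments.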

MCF7 = assay: Cytotoxicity against human MCF7 cells assessed as growth inhibition after 72 hrs by MTT assay; type: functional, cell-based; settings: MCF7, 72 h; in short: as §1
[3] = test system: Radical scavenging activity; assay: Antioxidant activity assessed as DPPH free radical scavenging activity after 15 mins by spectrophotometric analysis; type: functional
In short: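 Test samples at several concentrations mixed with stock DPPH (final concentration not stated), made up to 3 ml in methanol, incubated 15 min. Absorbance at 517 nm read against a sample-free blank. Ascorbic acid at various concentrations as standard. Values are means of triplicates from three independent experiments.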

SW982 = assay: Cytotoxicity against human SW982 cells assessed as growth inhibition after 72 hrs by MTT assay; type: functional, cell-based; settings: SW982, 72 h; in short: as §1

IC50 [2] | IC50 [3] | SMILES | IC50 (HeLa) | IC50 [1] | IC50 (MCF7) | IC50 (SW982)
2.32 µg/mL (≈ 6.65 µM) | 5.073 µg/mL (≈ 14.5 µM) | COc1cc(OC)c(OC)cc1/C=C/C(=O)c1cc(Cl)ccc1O | > 150 µM | 2.233 µg/mL (≈ 6.4 µM) | > 150 µM | > 150 µM
– | – | CC=Cc1cc(OC)c(OC)cc1OC [CIS-ASARONE] | 126 µM | – | 129 µM | > 150 µM
2.434 µg/mL (≈ 7.37 µM) | 4.566 µg/mL (≈ 13.8 µM) | COc1cc(OC)c(C2CC(=O)c3cc(O)ccc3O2)cc1OC (centres undefined) | > 150 µM | 2.14 µg/mL (≈ 6.48 µM) | > 150 µM | > 150 µM
2.085 µg/mL (≈ 5.69 µM) | 5.153 µg/mL (≈ 14.1 µM) | COc1cc(OC)c(OC)cc1/C=C/C(=O)c1cccc(C(F)(F)F)c1 | > 150 µM | 2.302 µg/mL (≈ 6.28 µM) | > 150 µM | > 150 µM
2.444 µg/mL (≈ 7.4 µM) | 2.653 µg/mL (≈ 8.03 µM) | COc1cc(OC)c(OC)cc1/C=C/C(=O)c1cc(O)ccc1O | > 150 µM | 2.103 µg/mL (≈ 6.37 µM) | > 150 µM | > 150 µM
2.33 µg/mL (≈ 6.77 µM) | 4.496 µg/mL (≈ 13.1 µM) | COc1cc(OC)c(-c2oc3ccc(O)cc3c(=O)c2O)cc1OC | > 150 µM | 2.154 µg/mL (≈ 6.26 µM) | > 150 µM | > 150 µM
2.012 µg/mL (≈ 6.74 µM) | 4.506 µg/mL (≈ 15.1 µM) | COc1cc(OC)c(OC)cc1/C=C/C(=O)c1ccccc1 | > 150 µM | 2.225 µg/mL (≈ 7.46 µM) | > 150 µM | > 150 µM
1.982 µg/mL (≈ 5.77 µM) | 4.754 µg/mL (≈ 13.8 µM) | COc1cc(OC)c(OC)cc1/C=C/C(=O)c1ccc([N+](=O)[O-])cc1 | > 150 µM | 2.337 µg/mL (≈ 6.81 µM) | > 150 µM | > 150 µM
2.145 µg/mL (≈ 6.19 µM) | 4.973 µg/mL (≈ 14.3 µM) | COc1cc(OC)c(-c2cc(=O)c3cc(Cl)ccc3o2)cc1OC | > 150 µM | 2.125 µg/mL (≈ 6.13 µM) | > 150 µM | > 150 µM
1.977 µg/mL (≈ 5.09 µM) | 5.023 µg/mL (≈ 12.9 µM) | COc1cc(OC)c(C(=O)/C=C/c2cc(OC)c(OC)cc2OC)c(OC)c1 | 108 µM | 2.134 µg/mL (≈ 5.49 µM) | 51.4 µM | 96.5 µM
2.273 µg/mL (≈ 6.92 µM) | 4.808 µg/mL (≈ 14.6 µM) | COc1cc(OC)c(-c2cc(=O)c3ccc(O)cc3o2)cc1OC | > 150 µM | 2.147 µg/mL (≈ 6.54 µM) | > 150 µM | > 150 µM
– | – | COC(=O)[C@]1(C)CC[C@]2(C)CC[C@]3(C)C4=CC=C5C(=CC(=O)C(O)=C5C)[C@]4(C)CC[C@@]3(C)[C@@H]2C1 [PRISTIMERIN] | 3.42 µM | – | 0.87 µM | 1.28 µM
2.224 µg/mL (≈ 5.9 µM) | 4.318 µg/mL (≈ 11.4 µM) | COc1cc(OC)c(OC)cc1/C=C/C(=O)c1ccc(Br)cc1 | 31.7 µM | 2.3 µg/mL (≈ 6.1 µM) | 18.3 µM | 38.2 µM
2.37 µg/mL (≈ 5.72 µM) | 4.65 µg/mL (≈ 11.2 µM) | COc1cc(OC)c(OC)cc1/C=C/C(=O)c1cc(OC(C)=O)ccc1OC(C)=O | 57.9 µM | 2.327 µg/mL (≈ 5.62 µM) | 63.7 µM | 78.5 µM
1.99 µg/mL (≈ 5.27 µM) | 4.472 µg/mL (≈ 11.8 µM) | COc1cc(OC)c(OC)cc1/C=C/C(=O)c1ccc(Cl)c([N+](=O)[O-])c1 | 16.5 µM | 2.151 µg/mL (≈ 5.69 µM) | 16.4 µM | 20.6 µM
2.763 µg/mL (≈ 8.36 µM) | 4.368 µg/mL (≈ 13.2 µM) | COc1cc(OC)c(OC)cc1/C=C/C(=O)c1ccc(O)cc1O | 37.6 µM | 2.373 µg/mL (≈ 7.18 µM) | 33.8 µM | 32.4 µM
2.014 µg/mL (≈ 6.05 µM) | 4.593 µg/mL (≈ 13.8 µM) | COc1cc(OC)c(OC)cc1/C=C/C(=O)c1ccc(Cl)cc1 | 36.5 µM | 2.298 µg/mL (≈ 6.91 µM) | 29.5 µM | 58.5 µM
2.462 µg/mL (≈ 7.15 µM) | 4.31 µg/mL (≈ 12.5 µM) | COc1cc(C(=O)/C=C/c2cc(OC)c(OC)cc2OC)ccc1O | > 150 µM | 2.163 µg/mL (≈ 6.28 µM) | 95.5 µM | > 150 µM
2.502 µg/mL (≈ 7.96 µM) | 4.293 µg/mL (≈ 13.7 µM) | COc1cc(OC)c(OC)cc1/C=C/C(=O)c1ccc(O)cc1 | – | 2.285 µg/mL (≈ 7.27 µM) | 182 µM | 155 µM
– | – | Cc1c(C)c2c(c(C)c1O)CC[C@@](C)(CCC[C@H](C)CCC[C@H](C)CCCC(C)C)O2 [ALPHA-TOCOPHEROL] | – | 3.658 µg/mL (≈ 8.49 µM) | – | –
1.963 µg/mL (≈ 6.21 µM) | 4.71 µg/mL (≈ 14.9 µM) | COc1cc(OC)c(OC)cc1/C=C/C(=O)c1ccc(F)cc1 | 28.6 µM | 2.216 µg/mL (≈ 7.01 µM) | 30 µM | 32.5 µM
2.142 µg/mL (≈ 6.52 µM) | 4.487 µg/mL (≈ 13.7 µM) | COc1cc(OC)c(-c2cc(=O)c3cc(O)ccc3o2)cc1OC | > 150 µM | 2.141 µg/mL (≈ 6.52 µM) | > 150 µM | > 150 µM
2.078 µg/mL (≈ 5.42 µM) | 4.269 µg/mL (≈ 11.1 µM) | COc1cc(OC)c(OC)cc1/C=C/C(=O)c1ccc(N2CCOCC2)cc1 | > 150 µM | 2.121 µg/mL (≈ 5.53 µM) | > 150 µM | > 150 µM
2.181 µg/mL (≈ 6.98 µM) | 4.325 µg/mL (≈ 13.8 µM) | COc1cc(OC)c(OC)cc1/C=C/C(=O)c1ccc(C)cc1 | 42.2 µM | 2.236 µg/mL (≈ 7.16 µM) | 33 µM | 81.1 µM
2.07 µg/mL (≈ 6.3 µM) | 4.394 µg/mL (≈ 13.4 µM) | COc1ccc(C(=O)/C=C/c2cc(OC)c(OC)cc2OC)cc1 | 37.6 µM | 2.178 µg/mL (≈ 6.63 µM) | 33.9 µM | 60.5 µM
2.632 µg/mL (≈ 14.9 µM) | 3.039 µg/mL (≈ 17.3 µM) | O=C1O[C@H]([C@@H](O)CO)C(O)=C1O [ASCORBIC ACID] | – | – | – | –
2.092 µg/mL (≈ 4.1 µM) | 5.002 µg/mL (≈ 9.8 µM) | COc1cc(OC)c(OC)cc1/C=C/C(=O)c1cc(OCc2ccccc2)cc(OCc2ccccc2)c1 | 26.9 µM | 2.167 µg/mL (≈ 4.24 µM) | 23.3 µM | 69.9 µM
2.348 µg/mL (≈ 6.84 µM) | 4.309 µg/mL (≈ 12.6 µM) | COc1cc(OC)c(OC)cc1/C=C/C(=O)c1cccc([N+](=O)[O-])c1 | 130 µM | 2.209 µg/mL (≈ 6.43 µM) | > 150 µM | 101 µM
1.972 µg/mL (≈ 5.41 µM) | 4.757 µg/mL (≈ 13.1 µM) | COc1cc(OC)c(OC)cc1/C=C/C(=O)c1ccc(-n2ccnc2)cc1 | > 150 µM | 2.481 µg/mL (≈ 6.81 µM) | > 150 µM | > 150 µM
2.106 µg/mL (≈ 5.81 µM) | 4.68 µg/mL (≈ 12.9 µM) | COc1cc(OC)c(-c2oc3ccc(Cl)cc3c(=O)c2O)cc1OC | > 150 µM | 2.144 µg/mL (≈ 5.91 µM) | > 150 µM | > 150 µM

From ChEMBL document CHEMBL2331230, “Synthesis, anticancer and antioxidant activities of 2,4,5-trimethoxy chalcones and analogues from asaronaldehyde: structure-activity relationship” (Eur J Med Chem, 2013)
